In ChEMBL document CHEMBL1123812, “Pyrroloisoquinoline antidepressants. 2. In-depth exploration of structure-activity relationships” (J Med Chem, 1987):

How the values were obtained:
[1] = biological target: Sodium-dependent serotonin transporter (Rattus norvegicus) (UniProt P31652); assay: Inhibition of tritiated serotonin(5-HT) uptake at 0.1 uM concentration; type: functional
Summary of the method: (§1)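 Male Wistar rat brain synaptosomes (P2 fraction): hypothalamus for NE, striatum for DA, cerebral cortex for 5-HT. Buffer is Tris- or HEPES-buffered salt medium with glucose, ascorbate and nialamide, pH 7.4 at 37 °C. Preincubated 10 min at 37 °C with compound. Uptake started with [3H]NE 100–300 nM, [3H]DA 50–300 nM or [3H]5-HT 100–200 nM, incubated 3 min (DA) or 6–10 min (NE, 5-HT). Blanks held on ice. Filtered, counted by scintillation.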

[2] = biological target: Norepinephrine transporter (Rattus norvegicus, UniProt Q9WTR4); assay: Inhibition of uptake of tritiated norepinephrine (NE) in rat synaptosomes; type: subcellular, Brain
[3] = biological target: Sodium-dependent dopamine transporter (Rattus norvegicus) (UniProt P23977); assay: Inhibition of tritiated dopamine (DA) uptake at 0.1 uM concentration; type: functional; summary of the method: as §1
[4] = biological target: Sodium-dependent dopamine transporter (Rattus norvegicus, UniProt P23977); assay: Inhibition of the uptake of tritiated dopamine (DA) in rat synaptosomes; type: subcellular, Brain
[5] = biological target: T1, Adrenergic receptor alpha-1 (Rattus norvegicus, UniProt P15823+P23944+P43140); assay: Binding affinity towards alpha-1 adrenergic receptor; type: protein assay
T1 sequence (P15823 whole entry): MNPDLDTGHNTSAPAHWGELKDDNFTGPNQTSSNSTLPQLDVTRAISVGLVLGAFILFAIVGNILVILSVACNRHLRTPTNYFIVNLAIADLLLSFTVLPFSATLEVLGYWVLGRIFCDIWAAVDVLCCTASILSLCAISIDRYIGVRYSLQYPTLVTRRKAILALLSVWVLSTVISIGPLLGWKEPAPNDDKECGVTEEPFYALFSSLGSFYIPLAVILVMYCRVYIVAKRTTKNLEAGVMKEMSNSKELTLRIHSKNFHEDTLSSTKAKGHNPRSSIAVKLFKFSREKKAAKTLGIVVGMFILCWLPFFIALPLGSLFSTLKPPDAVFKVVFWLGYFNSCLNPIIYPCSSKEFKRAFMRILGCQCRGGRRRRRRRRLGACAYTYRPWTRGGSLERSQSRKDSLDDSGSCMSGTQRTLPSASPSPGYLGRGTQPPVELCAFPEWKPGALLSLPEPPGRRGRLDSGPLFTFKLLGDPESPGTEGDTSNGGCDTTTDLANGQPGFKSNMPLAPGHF
T1 sequence (P23944 whole entry): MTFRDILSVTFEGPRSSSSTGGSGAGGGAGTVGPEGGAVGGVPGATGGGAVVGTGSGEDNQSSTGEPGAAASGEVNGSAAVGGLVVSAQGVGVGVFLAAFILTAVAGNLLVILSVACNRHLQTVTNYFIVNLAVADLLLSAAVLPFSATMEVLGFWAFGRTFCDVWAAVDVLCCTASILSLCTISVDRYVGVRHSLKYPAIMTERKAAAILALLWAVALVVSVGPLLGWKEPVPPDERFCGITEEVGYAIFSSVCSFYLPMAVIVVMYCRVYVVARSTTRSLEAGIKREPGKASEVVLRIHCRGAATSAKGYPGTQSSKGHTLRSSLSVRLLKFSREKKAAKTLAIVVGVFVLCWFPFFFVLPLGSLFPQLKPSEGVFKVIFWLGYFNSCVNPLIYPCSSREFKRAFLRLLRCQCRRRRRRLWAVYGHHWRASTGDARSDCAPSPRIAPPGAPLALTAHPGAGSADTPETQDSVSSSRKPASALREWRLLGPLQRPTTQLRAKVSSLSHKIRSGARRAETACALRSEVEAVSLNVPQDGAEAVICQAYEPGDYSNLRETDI
T1 sequence (P43140 whole entry): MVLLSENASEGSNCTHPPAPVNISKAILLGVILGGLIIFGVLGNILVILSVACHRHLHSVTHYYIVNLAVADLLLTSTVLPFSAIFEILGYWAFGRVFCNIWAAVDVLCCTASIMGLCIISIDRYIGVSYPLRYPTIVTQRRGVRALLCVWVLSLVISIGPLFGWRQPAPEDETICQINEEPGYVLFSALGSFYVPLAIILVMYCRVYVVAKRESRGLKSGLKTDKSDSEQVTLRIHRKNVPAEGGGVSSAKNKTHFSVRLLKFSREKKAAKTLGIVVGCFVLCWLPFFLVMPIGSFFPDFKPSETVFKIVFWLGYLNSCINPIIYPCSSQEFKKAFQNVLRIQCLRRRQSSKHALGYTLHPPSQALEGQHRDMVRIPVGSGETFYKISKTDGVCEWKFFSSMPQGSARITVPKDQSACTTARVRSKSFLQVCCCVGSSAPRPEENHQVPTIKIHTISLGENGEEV

Mus musculus [6] = organism: Mus musculus; assay: Antagonism of tetrabenazine (TBZ)-induced depression in mice measured for ptosis; type: functional
Summary of the method: (§2)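 Nonfasted male Swiss Webster mice, 18–24 g, ten per dose level and in saline controls. Test compound given ip 30 min before tetrabenazine 32 mg/kg ip; dose expressed as free base. Motor activity and ptosis scored. Control response ≤90% corrected by Abbott's formula.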

Mus musculus [7] = organism: Mus musculus; assay: Antagonism of tetrabenazine (TBZ)-induced depression measured in mice by motor activity; type: functional; summary of the method: as §2
Mus musculus [8] = organism: Mus musculus; assay: Gross behavioral effects ascertained in mice; W indicates weak stimulant or depressant activity of little significance.; type: functional, organism-based
Summary of the method: (§3)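 Male Swiss Webster mice, 18–24 g, three per dose, given ip doses of 1, 3, 10, 30, 100 and 300 mg/kg. Observed for gross behavior and held for 4 days. Scored as weak (W), stimulant (S), depressant (D) or convulsant (C).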

[9] = biological target: Sodium-dependent dopamine transporter (Rattus norvegicus) (UniProt P23977); assay: Ability to inhibit the uptake of [3H]dopamine (DA) 0.1 uM concentration at rat brain synaptosomes; type: functional, subcellular; summary of the method: as §1
[10] = biological target: Norepinephrine transporter (Rattus norvegicus) (UniProt Q9WTR4); assay: Ability to inhibit the uptake of [3H]norepinephrine (NE) 0.1 uM concentration at rat brain synaptosomes; type: functional, subcellular; summary of the method: as §1
[11] = biological target: Sodium-dependent serotonin transporter (Rattus norvegicus) (UniProt P31652); assay: Ability to inhibit the uptake of [3H]- serotonin(5-HT) 0.1 uM concentration at rat brain synaptosomes; type: functional, subcellular; summary of the method: as §1
[12] = biological target: D(2) dopamine receptor (Rattus norvegicus) (UniProt P61169); assay: Binding affinity towards dopamine receptor D2 at 1.0 uM concentration
Summary of the method: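 Rat brain crude synaptic membranes in 20 mM NaHEPES pH 7.5. Ligands: α1 cortex […] 0.4 nM, nonspecific with (-)-NE 100 μM, 30 min at 25 °C. […] D2 striatum [3H]spiperone 0.05 nM with (+)-butaclamol 1 μM, 45 min at 37 °C. S1 cortex [3H]5-HT 1 nM plus glutathione and MgCl2, with 5-HT 10 μM, 20 min at 37 °C. […] Samples filtered on GF/B and counted.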

Mus musculus [13] = organism: Mus musculus; assay: Gross behavioral effects ascertained in mice; S indicates significant stimulant properties.; type: functional, organism-based; summary of the method: as §3
Rattus norvegicus = organism: Rattus norvegicus; assay: Ability to inhibit the uptake of tritiated norepinephrine (NE) at 0.1 uM concentration; type: functional; summary of the method: as §1

Chain of Sodium-dependent dopamine transporter (P23977 whole entry): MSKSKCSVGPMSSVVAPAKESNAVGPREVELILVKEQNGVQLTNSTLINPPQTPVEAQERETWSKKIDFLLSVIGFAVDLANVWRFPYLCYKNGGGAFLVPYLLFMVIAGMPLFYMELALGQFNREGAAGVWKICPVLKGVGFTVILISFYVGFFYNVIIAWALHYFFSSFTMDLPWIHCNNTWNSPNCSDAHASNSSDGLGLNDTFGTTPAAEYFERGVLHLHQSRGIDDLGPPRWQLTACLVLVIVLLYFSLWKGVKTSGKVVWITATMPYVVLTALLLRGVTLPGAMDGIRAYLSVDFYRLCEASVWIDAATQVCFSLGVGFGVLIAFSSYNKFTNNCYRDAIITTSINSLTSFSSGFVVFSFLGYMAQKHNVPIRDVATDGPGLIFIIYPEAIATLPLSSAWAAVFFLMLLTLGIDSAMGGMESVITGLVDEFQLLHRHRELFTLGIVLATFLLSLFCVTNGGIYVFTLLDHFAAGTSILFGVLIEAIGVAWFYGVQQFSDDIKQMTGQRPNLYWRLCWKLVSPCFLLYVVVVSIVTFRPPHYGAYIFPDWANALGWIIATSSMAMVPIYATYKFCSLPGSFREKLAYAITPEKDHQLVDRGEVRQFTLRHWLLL
Chain of Sodium-dependent dopamine transporter (Rattus norvegicus) (P23977 whole entry): as above
Chain of Sodium-dependent serotonin transporter (Rattus norvegicus) (P31652 whole entry): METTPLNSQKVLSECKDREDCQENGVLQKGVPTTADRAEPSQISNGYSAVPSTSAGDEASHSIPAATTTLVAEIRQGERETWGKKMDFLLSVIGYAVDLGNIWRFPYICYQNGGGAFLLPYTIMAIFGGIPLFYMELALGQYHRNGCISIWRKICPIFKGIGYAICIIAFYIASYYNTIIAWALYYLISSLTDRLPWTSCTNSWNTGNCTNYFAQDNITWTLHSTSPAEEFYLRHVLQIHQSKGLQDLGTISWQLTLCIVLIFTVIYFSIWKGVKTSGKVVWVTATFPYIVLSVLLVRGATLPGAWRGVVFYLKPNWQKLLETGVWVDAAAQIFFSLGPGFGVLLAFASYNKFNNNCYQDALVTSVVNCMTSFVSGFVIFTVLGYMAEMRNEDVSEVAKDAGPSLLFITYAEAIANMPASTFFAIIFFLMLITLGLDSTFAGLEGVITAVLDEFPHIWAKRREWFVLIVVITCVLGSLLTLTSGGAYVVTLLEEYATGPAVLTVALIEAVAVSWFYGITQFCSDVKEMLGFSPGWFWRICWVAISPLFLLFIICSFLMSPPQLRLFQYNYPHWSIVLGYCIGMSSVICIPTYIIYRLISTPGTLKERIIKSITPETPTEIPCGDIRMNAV
Chain of Norepinephrine transporter (Rattus norvegicus) (Q9WTR4 as listed by the source): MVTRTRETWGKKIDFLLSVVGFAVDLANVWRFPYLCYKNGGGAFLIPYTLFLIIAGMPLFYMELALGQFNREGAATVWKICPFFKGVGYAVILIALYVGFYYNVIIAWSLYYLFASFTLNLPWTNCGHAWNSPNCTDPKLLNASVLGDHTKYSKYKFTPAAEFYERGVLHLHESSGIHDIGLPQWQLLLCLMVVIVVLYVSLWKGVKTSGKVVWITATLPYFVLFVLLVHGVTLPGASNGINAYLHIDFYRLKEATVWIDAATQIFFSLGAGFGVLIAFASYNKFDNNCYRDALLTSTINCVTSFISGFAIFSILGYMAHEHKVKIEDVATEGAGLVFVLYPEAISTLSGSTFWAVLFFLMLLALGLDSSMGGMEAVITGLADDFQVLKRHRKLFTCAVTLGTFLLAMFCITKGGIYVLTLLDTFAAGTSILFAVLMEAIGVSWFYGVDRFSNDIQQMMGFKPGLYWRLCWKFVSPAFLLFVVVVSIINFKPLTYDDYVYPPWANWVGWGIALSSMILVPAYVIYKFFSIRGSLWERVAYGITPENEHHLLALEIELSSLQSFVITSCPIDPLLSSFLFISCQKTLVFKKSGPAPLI
Chain of Norepinephrine transporter (Q9WTR4 whole entry): as the sequence (Q9WTR4 as listed by the source) above
Chain of D(2) dopamine receptor (Rattus norvegicus) (P61169 whole entry): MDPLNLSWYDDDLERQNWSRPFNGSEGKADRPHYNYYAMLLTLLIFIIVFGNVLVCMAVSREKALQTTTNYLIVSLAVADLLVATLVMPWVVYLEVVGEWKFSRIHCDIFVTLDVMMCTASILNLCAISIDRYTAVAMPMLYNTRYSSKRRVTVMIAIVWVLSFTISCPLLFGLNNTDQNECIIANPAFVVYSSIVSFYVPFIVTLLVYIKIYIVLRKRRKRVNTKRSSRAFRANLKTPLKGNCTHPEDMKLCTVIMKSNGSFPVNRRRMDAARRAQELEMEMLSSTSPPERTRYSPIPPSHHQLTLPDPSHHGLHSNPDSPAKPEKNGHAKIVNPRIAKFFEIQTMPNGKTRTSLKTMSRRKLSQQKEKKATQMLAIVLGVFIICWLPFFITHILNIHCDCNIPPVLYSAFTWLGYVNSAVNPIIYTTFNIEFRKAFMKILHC

| Structure (SMILES) | Ki [2] [nM] | Ki [4] [nM] | ED50 (Mus musculus [6]; Mus musculus, read-out: ED50) [mg/kg] | ED50 (Mus musculus [7]; Mus musculus, read-out: ED50) [mg/kg] | inhibition [9] [%] | inhibition [10] [%] | inhibition [11] [%] | also measured |
| --- | --- | --- | --- | --- | --- | --- | --- | --- |
| Clc1cccc([C@@H]2CN3CCC[C@H]3c3ccccc32)c1 | 100 | – | – | – | – | – | – | inhibition [1]: 11%; inhibition [3]: 67% |
| FC(F)(F)c1cccc([C@@H]2CN3CCC[C@@H]3c3ccccc32)c1 (stereo in doubt; (-)-37b) | 2570 | 7690 | – | – | – | – | – | Ki [5]: 30 nM |
| c1ccc([C@@H]2CN3CCC[C@@H]3c3ccccc32)cc1 (stereo in doubt; (-)-7b) | – | 1340 | – | – | – | – | – | ED50 (Mus musculus [6]): 8.3 mg/kg; ED50 (Mus musculus [7]): >30 mg/kg; Ki [5]: 262 nM |
| C[C@H]1[C@H](c2ccccc2)c2ccccc2[C@@H]2CCCN21 | – | – | 3.3 | ~30 | 17 | 62 | 15 | behavior (Mus musculus [8]): Weak |
| COc1cc2c(cc1OC)[C@H]1CCCN1C[C@H]2c1ccccc1 | 53.7 | 15 | 3.8 | 15.1 | – | – | – | inhibition [12]: 6%; behavior (Mus musculus [13]): Stimulant |
| Clc1cccc2c1[C@H]1CCCN1C[C@H]2c1ccccc1 | – | – | – | – | – | – | – | Inhibition (Rattus norvegicus): 4%; inhibition [1]: 22%; inhibition [3]: 45% |
| Br.c1ccc([C@@H]2Cc3ccccc3[C@@H]3CCCN23)cc1 | – | – | 0.87 | > 30 | 0 | 7 | – | behavior (Mus musculus [8]): Weak |
| O=C(O)c1ccccc1[C@@H]1CN2CCC[C@@H]2c2ccccc21 | – | – | – | – | 3 | 0 | 6 | – |
| Br.c1ccc([C@H]2CN3CCC[C@H]3c3[nH]c4ccccc4c32)cc1 | 2.3 | 2.9 | 0.3 | 1.07 | – | – | – | behavior (Mus musculus [13]): Significant stimulant |
| FC(F)(F)c1ccccc1[C@@H]1CN2CCC[C@H]2c2ccccc21 | – | – | – | – | 0 | 12 | 4 | – |
| Br.Oc1cccc([C@@H]2CN3CCC[C@@H]3c3ccccc32)c1 | 0.85 | 10.1 | 0.11 | > 10 | – | – | – | behavior (Mus musculus [13]): Significant stimulant |
| O=C(O)c1ccccc1[C@@H]1CN2CCC[C@H]2c2ccccc21 | – | – | – | – | 5 | 1 | 1 | – |
| CC(=O)Nc1ccc([C@@H]2CN3CCC[C@H]3c3ccccc32)cc1 | – | – | 1.8 | 4.4 | 57 | 27 | – | behavior (Mus musculus [8]): Weak |
| Br.Oc1cccc([C@@H]2CN3CCC[C@H]3c3ccccc32)c1 | 15.1 | 44.8 | 3.1 | > 30 | – | – | – | behavior (Mus musculus [13]): Stimulant |
| FC(F)(F)c1cc([C@@H]2CN3CCC[C@H]3c3ccccc32)cc(C(F)(F)F)c1 | – | – | – | – | -3 | 0 | -3 | – |
